{
  "source": "paper PMC12219203",
  "about": "(Nature Communications, 2025)",
  "key": {"NOD1": {"target": "NOD1 (Homo sapiens, UniProt Q9Y239)", "sequence (Q9Y239 whole entry)": "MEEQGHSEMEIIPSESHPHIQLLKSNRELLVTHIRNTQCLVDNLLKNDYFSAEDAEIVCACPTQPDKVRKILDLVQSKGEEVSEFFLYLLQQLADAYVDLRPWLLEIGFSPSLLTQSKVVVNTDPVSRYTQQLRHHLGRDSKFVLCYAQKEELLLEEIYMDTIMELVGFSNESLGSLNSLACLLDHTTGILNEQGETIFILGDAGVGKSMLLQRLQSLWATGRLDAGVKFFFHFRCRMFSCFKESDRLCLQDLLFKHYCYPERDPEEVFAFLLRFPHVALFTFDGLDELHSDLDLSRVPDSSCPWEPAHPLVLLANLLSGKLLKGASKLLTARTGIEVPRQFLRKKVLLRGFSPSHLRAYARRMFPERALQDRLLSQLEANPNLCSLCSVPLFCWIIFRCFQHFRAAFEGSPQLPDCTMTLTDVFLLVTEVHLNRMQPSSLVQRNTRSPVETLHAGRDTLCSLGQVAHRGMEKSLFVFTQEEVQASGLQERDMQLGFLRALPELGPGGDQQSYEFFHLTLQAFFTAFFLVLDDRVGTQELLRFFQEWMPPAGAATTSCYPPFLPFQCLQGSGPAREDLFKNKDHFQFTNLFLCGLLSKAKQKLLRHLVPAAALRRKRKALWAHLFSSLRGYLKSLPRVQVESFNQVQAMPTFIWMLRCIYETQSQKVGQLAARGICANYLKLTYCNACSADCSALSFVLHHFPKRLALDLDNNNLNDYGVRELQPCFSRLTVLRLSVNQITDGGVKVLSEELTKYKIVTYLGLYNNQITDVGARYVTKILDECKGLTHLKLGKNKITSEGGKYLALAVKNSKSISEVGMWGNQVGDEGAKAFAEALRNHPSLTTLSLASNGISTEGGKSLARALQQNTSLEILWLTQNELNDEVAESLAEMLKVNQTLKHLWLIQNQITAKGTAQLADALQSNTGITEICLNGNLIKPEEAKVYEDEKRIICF", "experiment": "HEK-Blue NOD1 SEAP reporter assay", "assay_type": "cell-based", "conditions": "GM, M 20 μM; 18 h", "in_short": "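HEK-Blue hNod1 or hNod2 cells were seeded at 50,000 cells/well in DMEM/10% FBS without selection antibiotics and stimulated at once for 18 h (n = 3). Supernatant was mixed 1:4 with Quanti-Blue and incubated 6 h at 37 °C, and absorbance was read at 620 nm. Values were blanked against water-treated wells, and the respective parental Null cell readouts were subtracted.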"}, "RAW264.7 cells": {"test_system": "RAW264.7 cells", "experiment": "Cytokine expression in RAW264.7 macrophages", "assay_type": "cell-based, mouse", "conditions": "GM 1-4 mM, M 4 mM, 24 h", "in_short": "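RAW264.7 cells were kept in high-glucose IMDM with HEPES, 5% heat-inactivated FBS and penicillin/streptomycin at 37 °C, 5% CO2. They were exposed to test compounds for 24 h (n = 4). Total RNA was extracted with a column kit, and TNF-α and IL-6 transcripts were quantified by RT-qPCR using the 2-ΔΔCt method, normalised to β-act.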"}, "[1]": {"test_system": "WT bone-marrow-derived macrophages (BMDMs)", "experiment": "Cytokine gene expression in WT BMDMs", "assay_type": "cell-based, mouse", "conditions": "GM 2-8 mM, M 8 mM", "in_short": "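Marrow was flushed from the femur and tibia of female SPF C57BL/6J mice and red cells were lysed (NH4Cl/KHCO3). Cells at 200,000 cells/mL were differentiated for 6 days in IMDM with 20 ng/mL GM-CSF or 10% L929 supernatant, then switched to serum-free IMDM. Test compounds were added for 24 h (n = 3). Cytokine transcripts were measured by RT-qPCR (2-ΔΔCt, normalised to β-act).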"}, "WT BMDMs [2]": {"test_system": "WT BMDMs", "experiment": "Cytokine secretion by WT BMDMs", "assay_type": "cell-based, mouse", "conditions": "GM 4 mM, PB-resin, 24 h", "in_short": "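Bone-marrow macrophages were derived from female C57BL/6J mice (GM-CSF or L929 supernatant, 6 days) and moved to serum-free IMDM. They were given 4 mM test compound or 100 ng/mL LPS for 24 h, each either untreated or first neutralised with polymyxin B resin. Supernatants were cleared at 16,000 × g and TNF-α was measured by sandwich ELISA, with samples prediluted in 1% BSA/PBS when needed.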"}, "[3]": {"test_system": "murine bone marrow-derived dendritic cells (cDC2)", "experiment": "CD80/86 surface expression in cDC2s of BMDCs", "assay_type": "cell-based, mouse", "conditions": "50, 100, 200 μM, 18 h", "in_short": "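Bone marrow from femur and tibia of C57BL/6J female mice was red-cell-lysed and plated at 2,000,000 cells/mL in medium with FLT3 ligand-containing supernatant, with feeding on days 3 and 6. DCs were reseeded at 2,000,000 cells/well and stimulated 18 h. Cells were Fc-blocked, stained with anti-CD80, anti-CD86 and live/dead dye, and analysed by flow cytometry as MFI in gated cDC2s.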"}, "mTLR4": {"target": "mTLR4 (Mus musculus, UniProt Q9JHF9+Q9QUK6)", "sequence (Q9QUK6 26-835)": "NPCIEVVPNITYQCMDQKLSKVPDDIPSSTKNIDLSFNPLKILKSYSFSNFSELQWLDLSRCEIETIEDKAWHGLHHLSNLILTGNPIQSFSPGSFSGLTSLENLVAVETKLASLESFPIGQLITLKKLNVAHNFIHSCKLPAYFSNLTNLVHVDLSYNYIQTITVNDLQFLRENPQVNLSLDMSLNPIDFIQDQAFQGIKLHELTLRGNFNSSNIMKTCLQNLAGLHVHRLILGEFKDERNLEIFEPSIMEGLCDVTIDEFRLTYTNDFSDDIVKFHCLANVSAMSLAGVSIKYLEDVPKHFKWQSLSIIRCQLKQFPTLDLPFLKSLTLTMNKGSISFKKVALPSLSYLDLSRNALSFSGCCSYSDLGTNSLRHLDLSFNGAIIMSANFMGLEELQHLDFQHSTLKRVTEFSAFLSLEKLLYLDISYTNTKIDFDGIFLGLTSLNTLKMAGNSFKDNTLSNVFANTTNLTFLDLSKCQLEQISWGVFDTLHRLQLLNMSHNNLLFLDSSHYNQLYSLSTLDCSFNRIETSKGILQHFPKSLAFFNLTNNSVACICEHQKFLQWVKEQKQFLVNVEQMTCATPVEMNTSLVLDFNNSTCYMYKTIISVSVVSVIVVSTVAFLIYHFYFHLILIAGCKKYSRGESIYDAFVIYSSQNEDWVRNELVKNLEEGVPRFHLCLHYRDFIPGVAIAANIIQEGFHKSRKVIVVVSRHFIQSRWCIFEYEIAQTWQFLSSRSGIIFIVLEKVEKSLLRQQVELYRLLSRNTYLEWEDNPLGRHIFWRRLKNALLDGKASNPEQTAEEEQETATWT", "sequence (Q9JHF9 19-160)": "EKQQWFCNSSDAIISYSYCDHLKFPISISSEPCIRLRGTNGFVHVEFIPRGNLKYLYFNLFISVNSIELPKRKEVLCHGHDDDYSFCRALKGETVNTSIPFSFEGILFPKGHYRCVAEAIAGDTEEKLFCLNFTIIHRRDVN", "experiment": "HEK-Blue mTLR4 SEAP reporter assay", "assay_type": "cell-based", "conditions": "24 h"}, "[4]": {"test_system": "IRF signaling in RAW-Dual Tlr4-/- cells", "experiment": "RAW-Dual Tlr4-/- IRF reporter", "assay_type": "cell-based, mouse", "conditions": "24 h", "in_short": "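RAW-Dual Tlr4-/- cells were seeded at 100,000 cells/well without selection antibiotics, 24 h before a 24 h exposure to test compounds. IRF-driven secreted luciferase was measured by mixing 20 µL supernatant with 50 µL Quanti-Luc 4 and reading luminescence immediately.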"}, "mTLR4/mMD2 (K263A / wt)": {"target": "mTLR4/mMD2 (K263A / wt) (Mus musculus, UniProt Q9JHF9+Q9QUK6, K263A)", "sequence (Q9QUK6 26-835 K263A)": "as the sequence (Q9QUK6 26-835) above, with K238A counted along it", "sequence (Q9JHF9 19-160)": "as the sequence (Q9JHF9 19-160) above", "experiment": "NF-κB SEAP in HEK-Blue Null1, mTLR4 K263A / mMD2 wt", "assay_type": "cell-based", "conditions": "GM 0.4, 0.2 mM, 24 h", "in_short": "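Point mutants of mTLR4 or mMD2 were made by site-directed mutagenesis. HEK-Blue Null1 cells were co-transfected by lipofection for 16 h with 500 ng total of mTLR4 and Myc-tagged mMD2 plasmids (1:1); mock wells received lipofection reagent only. After a medium change the next day, cells were treated for 24 h. NF-κB SEAP was measured and normalised to water-treated samples; data are mean ± s.e.m., n = 3.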"}, "WT C57BL/6 J mice": {"test_system": "WT C57BL/6 J mice", "experiment": "DSS-induced colitis model in WT mice", "assay_type": "in vivo, mouse", "conditions": "GM 10 mg/kg i.p. daily", "in_short": "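Male SPF C57BL/6J mice aged 7–8 weeks, WT or Tlr4-/- (bred in house), were age-, weight- and sex-matched. They drank 3% (w/v) DSS water for 7 days and were then euthanised. Test compound (10 mg/kg) or PBS (5 mL/kg) was given i.p. daily from 2 days before DSS until the end. Body weight was recorded daily.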"}, "WT BMDMs [5]": {"test_system": "WT BMDMs", "experiment": "RNAseq of WT BMDMs", "assay_type": "cell-based, mouse", "conditions": "GM 8 mM, 24 h, n = 3", "in_short": "(§1)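 BMDMs were differentiated 6 days from mouse bone marrow with GM-CSF or L929 supernatant at 800,000 cells/well, switched to serum-free IMDM and stimulated 24 h; MDP 0.4 mM was run alongside. Total RNA was extracted for RNAseq. Differentially expressed genes were called at p < 0.01 and logFC > 1 and plotted as mean heatmaps; n = 3.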"}, "Tlr4-/- BMDMs": {"test_system": "Tlr4-/- BMDMs", "experiment": "RNAseq of Tlr4-/- BMDMs", "assay_type": "cell-based, mouse", "conditions": "GM 8 mM, 24 h, n = 3", "in_short": "as §1"}, "[6]": {"test_system": "NF-κB p65 and MAPK p38 phosphorylation in WT BMDMs", "experiment": "Immunoblot of p65 and p38 phosphorylation in WT BMDMs", "assay_type": "cell-based, mouse", "conditions": "GM 5 mM", "in_short": "(§2)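 Bone-marrow macrophages from WT or Tlr4-/- C57BL/6J mice were stimulated directly with 5 mM test compound or 500 ng/mL LPS. Cells were lysed in Tris/SDS/Triton buffer with protease and phosphatase inhibitors plus 10 mM DTT and boiled, then run on SDS-PAGE and transferred to PVDF. Blots were probed with rabbit antibodies to total or phospho-p65, total or phospho-p38 and GAPDH (1:1000, 4 °C overnight), then HRP anti-rabbit (1:5000).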"}, "[7]": {"test_system": "NF-κB p65 and MAPK p38 phosphorylation in Tlr4-/- BMDMs", "experiment": "Immunoblot of p65 and p38 phosphorylation in Tlr4-/- BMDMs", "assay_type": "cell-based, mouse", "conditions": "GM 5 mM", "in_short": "as §2"}, "WT mice sera": {"test_system": "WT mice sera", "experiment": "Multiplex immunoassay of serum cytokines and chemokines in mice", "assay_type": "in vivo, mouse", "conditions": "GM 10 mg/kg i.p. daily, no DSS", "in_short": "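Mice received daily intraperitoneal injections, with PBS (5 mL/kg) as vehicle. Serum was analysed with a bead-based inflammatory cytokine/chemokine panel according to the kit protocol, read on a flow cytometer with a high-throughput sampler.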"}, "[8]": {"experiment": "GM abundance in mouse gut after intraperitoneal injection", "assay_type": "in vivo", "conditions": "mice, i.p. injection of GM; LC-MS"}},
  "data": [
    {"smiles": "CC(=O)N[C@H]1[C@H](O[C@H]2[C@H](O[C@H](C)C(=O)O)[C@@H](NC(C)=O)C(O)O[C@@H]2CO)O[C@H](CO)[C@@H](O)[C@@H]1O", "note": "(stereo partly drawn) [GM, N-acetylglucosamine-β−1,4-N-acetylmuramic acid]", "values": [
      {"measurement": "NOD1 activation in HEK-Blue reporter cells (in words)", "setting": "NOD1", "value": "unable to activate NOD1/2"},
      {"measurement": "Immuno-stimulatory activity (TNF-α, IL-6) in RAW264.7 (in words)", "setting": "RAW264.7 cells", "value": "dose-dependent immuno-stimulatory activity"},
      {"measurement": "Immuno-stimulatory activity (TNF-α, IL-6) in BMDMs (in words)", "setting": "[1]", "value": "dose-dependent immuno-stimulatory activity"},
      {"measurement": "TNF-α induction in BMDMs after polymyxin B neutralization (in words)", "setting": "WT BMDMs [2]", "value": "unaffected by polymyxin B neutralization"},
      {"measurement": "CD80/86 surface markers in cDC2 population of BMDCs (in words)", "setting": "[3]", "value": "upregulates CD80/86 surface marker expressions"},
      {"measurement": "Activity in HEK-Blue mTLR4 reporter cells under polymyxin B titration (in words)", "setting": "mTLR4; GM 1 mM, polymyxin B 0, 0.1, 1, 10 kU", "value": "unaffected by polymyxin B titration"},
      {"measurement": "TLR4 stimulation in HEK-Blue mTLR4 reporter cells (in words)", "setting": "mTLR4; disaccharides 0.5 or 1 mM, GM-A and GM-AE 1 mM", "value": "stimulate TLR4"},
      {"measurement": "IRF signaling in RAW-Dual Tlr4-/- cells (in words)", "setting": "[4]", "value": "minimal activity"},
      {"measurement": "Effect of mutation mTLR4_K263 on NF-κB activity (in words)", "setting": "mTLR4/mMD2 (K263A / wt)", "value": "abolished GM-triggered NF-κB activity"},
      {"measurement": "H&E-stained colonic tissue, WT DSS mice", "setting": "WT C57BL/6 J mice; 3% DSS", "value": "reduced epithelial erosion and mononuclear cell infiltration"},
      {"measurement": "Colonic Il10, WT DSS mice", "setting": "WT C57BL/6 J mice; 3% DSS, RT-qPCR", "value": "no significant change in Il10 was observed"},
      {"measurement": "Colonic cytoprotective factors Keap1 and Hspb1, WT DSS mice", "setting": "WT C57BL/6 J mice; 3% DSS, RT-qPCR", "value": "upregulated"},
      {"measurement": "Colonic expression of Tnfa, Il1b, Ccl2, WT DSS mice", "setting": "WT C57BL/6 J mice; 3% DSS, RT-qPCR", "value": "significantly suppressed"},
      {"measurement": "Morbidity in mice", "setting": "WT C57BL/6 J mice; without DSS treatment", "value": "did not result in any morbidity in mice"},
      {"measurement": "Cytokine and chemokine genes (Il12a/b, Il6, Il1a/b, Csf3, Ccl5, Cxcl1) by RNAseq, WT BMDMs", "setting": "WT BMDMs [5]", "value": "significantly upregulated"},
      {"measurement": "Cytokine and chemokine genes by RNAseq, Tlr4-/- BMDMs", "setting": "Tlr4-/- BMDMs", "value": "fails to induce the expression of these genes"},
      {"measurement": "p65 and p38 phosphorylation in WT BMDMs", "setting": "[6]", "value": "mild increase in phosphorylation"},
      {"measurement": "p65 and p38 phosphorylation in Tlr4-/- BMDMs", "setting": "[7]", "value": "absence of p65 and p38 phosphorylation"},
      {"measurement": "Circulating cytokines and chemokines in mice, GM alone", "setting": "WT mice sera", "value": "does not significantly alter circulating cytokines and chemokines in mice"},
      {"measurement": "Abundance in the mouse gut after intraperitoneal injection", "setting": "[8]", "value": "temporally increased its abundance in the mouse gut"}
    ]}
  ]
}
